ChEMBL document CHEMBL3808367, “Novel HIV-1 Non-nucleoside Reverse Transcriptase Inhibitor Agents: Optimization of Diarylanilines with High Potency against Wild-Type and Rilpivirine-Resistant E138K Mutant Virus” (J Med Chem, 2016)
In brackets after ≈: the same amount, converted by molar mass.

Experiments:
[1] = tested on: Liver microsome; assay: Half life in human liver microsomes at 1 uM by LC-MS analysis; type: ADME
In short: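 Compound at 1 µM final with 0.1 mg/mL human liver microsomes, 5 mM MgCl2, 1.0 mM NADPH in 0.1 M potassium phosphate pH 7.4 at 37 °C. Quenched with ice-cold acetonitrile at 0, 5, 15, 30 and 45 min, in duplicate. Parent measured by LC-MS/MS (MRM, ESI).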

[2] = tested on: Human immunodeficiency virus 1; assay: Antiviral activity against rilpivirine resistant HIV1 harboring reverse transcriptase E138K mutant assessed as inhibition of viral infection in human TZM-bl cells measured after 1 day by luciferase reporter gene assay; type: functional, organism-based; conditions: Human immunodeficiency virus 1, TZM-bl, 24 h
[3] = tested on: Human immunodeficiency virus 1; assay: Antiviral activity against HIV1 NL4-3 assessed as inhibition of viral infection in human TZM-bl cells measured after 1 day by luciferase reporter gene assay; type: functional, organism-based; conditions: Human immunodeficiency virus 1, NL4-3, TZM-bl, 24 h
[4] = Metabolic stability in human liver microsomes assessed as parent compound remaining at 1 uM incubated for 30 mins in presence of NADPH by LC-MS analysis; type: ADME; conditions: read-out: Stability
In short: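 Compound at 1 µM final with 0.1 mg/mL human liver microsomes, 5 mM MgCl2, 1.0 mM NADPH in 0.1 M potassium phosphate pH 7.4 at 37 °C. Parent measured by LC-MS/MS (MRM, ESI).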

[5] = tested on: Human immunodeficiency virus 1; assay: Resistance index, ratio of EC50 for […] resistant HIV1 A17 harboring reverse transcriptase K103N/Y181C double mutant infected in human MT2 cells to EC50 for HIV1 3B infected in human MT2 cells; type: functional
In short: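 Fold change is EC50 against A17 (K103N/Y181C) divided by EC50 against IIIB. Both are from the MT-2 assay: 100 TCID50 virus, overnight exposure to compound, then compound-free medium, and day-4 p24 ELISA.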

[6] = Cytotoxicity against human TZM-bl cells assessed as reduction in cell viability after 1 day by CytoTox-Glo assay; type: cell-based; conditions: for CC50 at 24 h: TZM-bl cells; for CC50: tzm, 24 h
In short: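 TZM-bl cells exposed to graded compound concentrations for 1 day, run in parallel with the antiviral assay. Viability read by CytoTox-Glo following the manufacturer's protocol.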

[7] = n-octanol-water partition coefficient, logP of compound at pH 7.4 stirred for 24 hrs followed by overnight incubation by HPLC analysis; type: physicochemical
[8] = tested on: Human immunodeficiency virus 1; assay: Resistance index, ratio of EC50 for rilpivirine resistant HIV1 harboring reverse transcriptase E138K mutant infected in human TZM-bl cells to EC50 for HIV1 NL4-3 infected in human TZM-bl cells; type: functional
[9] = Aqueous solubility in 0.01 M Hcl at pH 2 at 10 mg/ml after 4 hrs by UV-HPLC method; type: physicochemical; conditions: buffer, pH 2, 4 h
[10] = Aqueous solubility in pH 7.4 phosphate buffer at 10 mg/ml after 4 hrs by UV-HPLC method; type: physicochemical; conditions: pH 7.4, 4 h
[11] = tested on: Human immunodeficiency virus 1; assay: Antiviral activity against HIV1 3B infected in human MT2 cells measured on day 4 post infection by p24 ELISA method; type: functional, organism-based; conditions: Human immunodeficiency virus 1, 3B, MT2, 96 h
[12] = Selectivity index, ratio of CC50 for human TZM-bl cells to EC50 for HIV1 3B infected in human MT2 cells; type: toxicity, cell-based
[13] = tested on: Human immunodeficiency virus 1; assay: Antiviral activity against […] resistant HIV1 A17 harboring reverse transcriptase K103N/Y181C double mutant infected in human MT2 cells measured on day 4 post infection by p24 ELISA method; type: functional, organism-based; conditions: Human immunodeficiency virus 1, A17, MT2, 96 h
In short: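 MT-2 cells (10^4 per well) were infected with 100 TCID50 of IIIB or A17 in RPMI 1640 with 10% FBS, with or without graded compound concentrations, overnight. Medium was then replaced with compound-free medium. On day 4, supernatant was mixed with an equal volume of 5% Triton X-100 and p24 was quantified by ELISA. EC50 was calculated from percent inhibition of p24 production.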

Structure (SMILES) | t1/2 [1] | EC50 [2] | EC50 [3] | remaining at 0.5 h, 1 µM [4] | Ratio EC50 [5] | CC50 at 24 h [6] | logD at 24 h [7] | Ratio EC50 [8] | CC50 [6] | solubility [9] | solubility [10] | EC50 [11] | Ratio CC50/EC50 [12] | EC50 [13]
COCc1cc(N)c(Nc2ccc(C#N)cc2)cc1Oc1c(C)cc(CCC#N)cc1C | 231 min | 13.3 nM | 1.45 nM | 90.8% | 0.9 | > 200 µM | 3.25 | 9.2 |  |  |  |  |  | 
CC(=O)OCc1cc(N)c(Nc2ccc(C#N)cc2)cc1Oc1c(C)cc(CCC#N)cc1C | 10.2 min | 39.1 nM | 3.3 nM | 3% | 3.4 |  | 2.84 | 12 | 44.8 µM |  |  |  |  | 
Cc1cc(CCC#N)cc(C)c1Oc1cc(Nc2ccc(C#N)cc2)c(N)cc1C(=O)NC1CC1 |  | 22.1 nM | 2 nM | 63.2% |  |  | 2.61 | 11 | 121 µM | 141 µg/mL (≈ 303 µM) | 1.94 µg/mL (≈ 4.17 µM) | 9.58 nM | 12630 | 
CCOCc1cc(N)c(Nc2ccc(C#N)cc2)cc1Oc1c(C)cc(CCC#N)cc1C |  | 88.4 nM | 14.3 nM |  | 12 |  |  | 6.2 | 194 µM |  |  | 3.76 nM | 51596 | 46.6 nM
CNC(=O)c1cc(N)c(Nc2ccc(C#N)cc2)cc1Oc1c(Br)cc(CCC#N)cc1OC | 139 min | 12.5 nM | 5.58 nM | 75.7% | 14 |  | 3.16 | 2.2 | 52.4 µM | 25.8 µg/mL (≈ 49.6 µM) | 3.38 µg/mL (≈ 6.5 µM) | 2.1 nM | 24952 | 29.3 nM
Cc1cc(CCC#N)cc(C)c1Oc1cc(Nc2ccc(C#N)cc2)c(N)cc1C(=O)NC(C)C |  |  | 72.6 nM |  |  |  |  |  | 184 µM |  |  | 47.7 nM | 3857 | 
Cc1cc(CCC#N)cc(C)c1Oc1ccc(N)c(Nc2ccc(C#N)cc2)c1 |  | 113 nM | 16 nM |  |  | > 200 µM |  | 7.1 |  |  |  | 11.6 nM | > 17241 | 
Cc1cc(CCC#N)cc(C)c1Oc1cc(Nc2ccc(C#N)cc2)c(N)cc1COC(=O)C1CC1 | 11.7 min | 23.3 nM | 1.63 nM | 4.18% |  |  | 2.51 | 14 | 42.2 µM | 1.24 µg/mL (≈ 2.58 µM) | 1.64 µg/mL (≈ 3.41 µM) | 23.2 nM | 1818 | 
Cc1cc(CCC#N)cc(C)c1Oc1cc(Nc2ccc(C#N)cc2)c(N)cc1C(=O)N(C)C | 99 min | 11.7 nM | 6.16 nM | 72.2% | 45 |  | 2.86 | 1.9 | 38.2 µM | 65.1 µg/mL (≈ 144 µM) | 1.08 µg/mL (≈ 2.38 µM) | 1.59 nM | 24025 | 72.2 nM
COC(=O)c1cc(N)c(Nc2ccc(C#N)cc2)cc1Oc1c(Br)cc(CCC#N)cc1OC | 139 min | 9.98 nM | 5.19 nM | 81.5% |  |  | 2.85 | 1.9 | 10.1 µM | 1.73 µg/mL (≈ 3.32 µM) | 0.2 µg/mL (≈ 0.384 µM) | < 0.122 nM | > 82787 | 
COC(=O)c1cc(N)c(Nc2ccc(C#N)cc2)cc1Oc1c(OC)cc(CCC#N)cc1OC |  |  | 102 nM |  |  |  |  |  | 128 µM |  |  | 329 nM | 389 | 
Cc1cc(CCC#N)cc(C)c1Oc1cc(Nc2ccc(C#N)cc2)c(N)cc1Br | 50 min | 65.2 nM | 3.26 nM | 58.3% |  |  | > 5 |  | 84.8 µM | 0.25 µg/mL (≈ 0.542 µM) | 0.12 µg/mL (≈ 0.26 µM) | 0.49 nM |  | 13.9 nM
Cc1cc(CCC#N)cc(C)c1Oc1cc(Nc2ccc(C#N)cc2)c(N)cc1CN1CCN(C)CC1 |  |  | 115 nM |  |  |  |  |  |  |  |  |  |  | 
CNC(=O)OCc1cc(N)c(Nc2ccc(C#N)cc2)cc1Oc1c(C)cc(CCC#N)cc1C |  | 93.8 nM | 16 nM |  |  |  |  | 5.8 | 46.8 µM |  |  | 8.32 nM | 5625 | 
CNC(=O)c1cc(N)c(Nc2ccc(C#N)cc2)cc1Oc1c(OC)cc(CCC#N)cc1OC |  |  | 178 nM |  |  |  |  |  | 42.6 µM |  |  | 137 nM | 311 | 
Cc1cc(CCC#N)cc(C)c1Oc1cc(Nc2ccc(C#N)cc2)c(N)cc1CNC1CC1 | 99 min | 25.7 nM | 0.53 nM | 78.4% |  |  | 3.69 | 48 | 25.5 µM | 276 µg/mL (≈ 611 µM) | 13.6 µg/mL (≈ 30.1 µM) | 6.25 nM | 4080 | 
Cc1cc(CCC#N)cc(C)c1Oc1cc(Nc2ccc(C#N)cc2)c(N)cc1CN(C)C | 231 min | 23.4 nM | 2.73 nM | 93.3% | 1.1 |  | 2.52 | 8.6 | 23.8 µM | 260 µg/mL (≈ 591 µM) | 23.4 µg/mL (≈ 53.2 µM) | 2.16 nM | 11019 | 2.46 nM
Cc1cc(/C=C/C#N)cc(C)c1Nc1ccnc(Nc2ccc(C#N)cc2)n1 [RILPIVIRINE] | 116 min |  |  | 80.2% |  | > 30 µM | > 5 |  |  |  |  |  |  | 
